Experimental data taken from ChEMBL document CHEMBL1139474, “Cellular apoptosis and cytotoxicity of phenolic compounds: a quantitative structure-activity relationship study” (J Med Chem, 2005).

What was measured:
L1210 [1] = test: Cytotoxicity against mouse L1210 cells; conditions: mouse, l1210
L1210 [2] = test: Activity against caspase-mediated apoptosis in mouse L1210 cells at 0.1 mM; type: functional
L1210 [3] = test: Activity against caspase-mediated apoptosis in mouse L1210 cells; type: functional
[4] = Cytotoxicity against human CEM/VLB cells
CCRF-CEM = test: Cytotoxicity against human CCRF-CEM cells
HL-60 = test: Cytotoxicity against human HL60 cells; type: cell-based
Summary of the method: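 HL-60 cells grown at 37 °C in RPMI with L-glutamine and 10% FBS, then seeded at (2–5) × 10⁴ cells/mL, in duplicate, at eight or more concentrations. Compounds were diluted in unsupplemented RPMI and added 1:10. After 48 h of continuous exposure, CyQUANT GR nucleic-acid dye fluorescence was read (ex 485/em 530 nm). IC50 is the concentration giving 50% lower fluorescence than controls, taken from the dose-response curve.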

With `Cc1cccc(C)c1O` the “log(1/ID50)” value (L1210 [1]) was 3.02.
For `CCc1ccccc1O`, the Activity (L1210 [2]) was less than 15% and the “log(1/ID50)” value (L1210 [3]) was 2.11.
In the case of `CC(C)Cc1ccccc1O`, the Activity (L1210 [2]) is reported as less than 15% and the “log(1/ID50)” value (L1210 [1]) is reported as 3.9.
In the case of `CCCc1ccc(O)cc1`, the “log(1/ID50)” value [4] is reported as 3.73, the Activity (L1210 [2]) is reported as less than 15% and the “log(1/ID50)” value (L1210 [1]) is reported as 4.04. The “log(1/ID50)” value (CCRF-CEM) was 3.72.
For `CC(C)(C)c1cc(O)cc(C(C)(C)C)c1O`, the “log(1/ID50)” value (L1210 [1]) was 4.16 and the “log(1/ID50)” value (L1210 [3]) was 2.5.
For `CC(=O)c1ccc(O)c(C)c1`, the “log(1/ID50)” value (L1210 [1]) was 3.14.
In the case of `CC(C)(C)c1cc(C(C)(C)C)c(O)c(C(C)(C)C)c1`, the “log(1/ID50)” value (L1210 [1]) is reported as 5.05 and the “log(1/ID50)” value (L1210 [3]) is reported as 2.1.
For `COc1cc(NC(C)=O)cc(OC)c1O`, the “log(1/ID50)” value (L1210 [1]) was 3.99 and the “log(1/ID50)” value (L1210 [3]) was 2.5.
With `COCc1cc(C(C)(C)C)c(O)c(C(C)(C)C)c1` the “log(1/ID50)” value (L1210 [1]) was 3.93 and the “log(1/ID50)” value (L1210 [3]) was 2.9.
With `Oc1cccc(Cl)c1` the Activity (L1210 [2]) was less than 15%.
With `Oc1ccc(F)cc1` the Activity (L1210 [2]) was less than 15% and the “log(1/ID50)” value (L1210 [1]) was 3.83.
With `Oc1ccc(I)cc1` the “log(1/ID50)” value [4] was 3.86, the Activity (L1210 [2]) was less than 15% and the “log(1/ID50)” value (L1210 [1]) was 3.86. The “log(1/ID50)” value (CCRF-CEM) was 4.29.
With `Oc1ccc(Br)cc1` the Activity (L1210 [2]) was less than 15%.
With `Oc1cccc(F)c1` the Activity (L1210 [2]) was less than 15%, the “log(1/ID50)” value (L1210 [1]) was 3.46 and the “log(1/ID50)” value (L1210 [3]) was 0.82.
With `CCc1cccc(O)c1` the Activity (L1210 [2]) was less than 15% and the “log(1/ID50)” value (L1210 [1]) was 3.71.
With `COc1cc(C(C)(C)C)c(O)c(C(C)(C)C)c1` the “log(1/ID50)” value (L1210 [1]) was 3.71 and the “log(1/ID50)” value (L1210 [3]) was 2.87.
For `CCOc1ccccc1O` [1-hydroxy-2-ethoxybenzene], the Activity (L1210 [2]) was less than 15% and the “log(1/ID50)” value (L1210 [1]) was 3.25.
In the case of `COc1cccc(O)c1` [1-hydroxy-3-methoxybenzene], the Activity (L1210 [2]) is reported as less than 15%, the “log(1/ID50)” value (L1210 [1]) is reported as 3.71 and the “log(1/ID50)” value (L1210 [3]) is reported as 1.31.
For `Nc1cc([N+](=O)[O-])ccc1O` [2-AMINO-4-NITROPHENOL], the “log(1/ID50)” value (L1210 [3]) was 2.46.
For `Oc1ccccc1Cl` [2-CHLOROPHENOL], the Activity (L1210 [2]) was less than 15% and the “log(1/ID50)” value (L1210 [1]) was 3.22.
With `Cl.Nc1cccc(O)c1` [3-AMINOPHENOL HYDROCHLORIDE] the Activity (L1210 [2]) was less than 15% and the “log(1/ID50)” value (L1210 [1]) was 4.11.
For `Nc1cccc(O)c1` [3-AMINOPHENOL], the Activity (L1210 [2]) was less than 15% and the “log(1/ID50)” value (L1210 [3]) was 1.25.
In the case of `O=[N+]([O-])c1cccc(O)c1` [3-NITRO-PHENOL], the Activity (L1210 [2]) is reported as less than 15%, the “log(1/ID50)” value (L1210 [1]) is reported as 3.48 and the “log(1/ID50)” value (L1210 [3]) is reported as 0.79.
With `N#Cc1ccc(O)cc1` [4-CYANOPHENOL] the Activity (L1210 [2]) was less than 15%, the “log(1/ID50)” value (L1210 [1]) was 3.44 and the “log(1/ID50)” value (L1210 [3]) was 0.1.
For `CC(=O)c1ccc(O)cc1` [4-HYDROXYACETOPHENONE], the Activity (L1210 [2]) was less than 15% and the “log(1/ID50)” value (L1210 [3]) was 0.03.
For `O=Cc1ccc(O)cc1` [4-HYDROXYBENZALDEHYDE], the Activity (L1210 [2]) was less than 15% and the “log(1/ID50)” value (L1210 [1]) was 3.08.
For `CCCCCCCCCc1ccc(O)cc1` [4-NONYLPHENOL], the Activity (L1210 [2]) was less than 15% and the “log(1/ID50)” value (L1210 [1]) was 4.75.
With `CC(=O)Nc1ccc(O)cc1` [ACETAMINOPHEN] the Activity (L1210 [2]) was less than 15% and the “log(1/ID50)” value (L1210 [1]) was 3.73.
With `COc1cc(C(C)=O)cc(OC)c1O` [ACETOSYRINGONE] the “log(1/ID50)” value (L1210 [1]) was 3.06 and the “log(1/ID50)” value (L1210 [3]) was 2.8.
With `CC(C)(c1ccc(O)cc1)c1ccc(O)cc1` [BISPHENOL A] the “log(1/ID50)” value [4] was 3.96, the Activity (L1210 [2]) was less than 15% and the “log(1/ID50)” value (CCRF-CEM) was 4.18.
In the case of `Oc1ccccc1O` [CATECHOL], the Activity (L1210 [2]) is reported as less than 15% and the “log(1/ID50)” value (L1210 [1]) is reported as 3.75.
For `CC/C(=C(/CC)c1ccc(O)cc1)c1ccc(O)cc1` [DIETHYLSTILBESTROL], the “log(1/ID50)” value (HL-60) was 4.
In the case of `C[C@]12CCc3c(ccc4cc(O)ccc34)[C@@H]1CCC2=O` [EQUILENIN], the “log(1/ID50)” value (HL-60) is reported as 3.9.
In the case of `C[C@]12CC[C@@H]3c4ccc(O)cc4CC[C@H]3[C@@H]1CC[C@@H]2O` [ESTRADIOL], the “log(1/ID50)” value (HL-60) is reported as 3.6.
For `COc1ccccc1O.Cl` [GUAIACOL HYDROCHLORIDE], the Activity (L1210 [2]) was less than 15% and the “log(1/ID50)” value (L1210 [1]) was 3.78.
In the case of `COc1ccccc1O` [GUAIACOL], the Activity (L1210 [2]) is reported as less than 15% and the “log(1/ID50)” value (L1210 [3]) is reported as 2.41.
For `Oc1ccc(O)cc1` [HYDROQUINONE], the Activity (L1210 [2]) was less than 15% and the “log(1/ID50)” value (L1210 [1]) was 4.59.
In the case of `CC(=O)Nc1cccc(O)c1` [METACETAMOL], the Activity (L1210 [2]) is reported as less than 15%, the “log(1/ID50)” value (L1210 [1]) is reported as 2.65 and the “log(1/ID50)” value (L1210 [3]) is reported as 1.1.
With `Cc1cccc(O)c1` [METACRESOL] the Activity (L1210 [2]) was less than 15%, the “log(1/ID50)” value (L1210 [1]) was 3.54 and the “log(1/ID50)” value (L1210 [3]) was 0.45.
For `O=[N+]([O-])c1ccccc1O` [NITROPHENOLATE], the Activity (L1210 [2]) was less than 15% and the “log(1/ID50)” value (L1210 [1]) was 3.34.
For `Cc1ccccc1O` [ORTHOCRESOL], the Activity (L1210 [2]) was less than 15%, the “log(1/ID50)” value (L1210 [1]) was 3.52 and the “log(1/ID50)” value (L1210 [3]) was 1.87.
With `O=[N+]([O-])c1ccc(O)cc1` [P-NITROPHENOL] the “log(1/ID50)” value [4] was 3.36, the Activity (L1210 [2]) was less than 15% and the “log(1/ID50)” value (L1210 [1]) was 3.45. The “log(1/ID50)” value (L1210 [3]) was 1 and the “log(1/ID50)” value (CCRF-CEM) was 3.28.
For `Oc1ccc(Cl)cc1` [PARACHLOROPHENOL], the “log(1/ID50)” value [4] was 3.89, the Activity (L1210 [2]) was less than 15% and the “log(1/ID50)” value (L1210 [1]) was 4.29. The “log(1/ID50)” value (CCRF-CEM) was 3.45.
For `CC(C)c1cccc(C(C)C)c1O` [PROPOFOL], the “log(1/ID50)” value (L1210 [1]) was 3.25.
In the case of `Nc1ccccc1O` [QUESTIOMYCIN B], the Activity (L1210 [2]) is reported as less than 15%, the “log(1/ID50)” value (L1210 [1]) is reported as 5.16 and the “log(1/ID50)” value (L1210 [3]) is reported as 2.29.
With `Oc1cccc(O)c1` [RESORCINOL] the Activity (L1210 [2]) was less than 15%, the “log(1/ID50)” value (L1210 [1]) was 3.46 and the “log(1/ID50)” value (L1210 [3]) was 0.79.
In the case of `OCc1ccccc1O` [SALICYL ALCOHOL], the Activity (L1210 [2]) is reported as less than 15% and the “log(1/ID50)” value (L1210 [1]) is reported as 2.7.
With `COc1cc(C=O)cc(OC)c1O` [SYRINGALDEHYDE] the “log(1/ID50)” value (L1210 [1]) was 3.1 and the “log(1/ID50)” value (L1210 [3]) was 2.9.
In the case of `COc1cccc(OC)c1O` [SYRINGOL], the “log(1/ID50)” value (L1210 [1]) is reported as 3.86 and the “log(1/ID50)” value (L1210 [3]) is reported as 2.7.
